Reference: ChEMBL document CHEMBL4689842, “EUbOPEN Chemogenomics Library wave 1” (2021)

System: U2OS
Assay: Multiplex assay against U2OS
Assay type: toxicity, cell-based
Conditions: human
Method in brief: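 Imaging took place on a CQ1 microscope at 37°C and 5% CO2 once compound had been added to live cells stained at seeding with Hoechst33342, BioTracker Green Microtubule Cytoskeleton Dye, MitoTracker Red and Annexin V Alexa Fluor 680. CellPathfinder machine-learning gating classed cells as Hoechst high-intensity objects or normal cells, classed normal cells as having healthy, pyknosed or fragmented nuclei, and classed pyknosed cells as mitotic or apoptotic. Tubulin, mitochondrial-mass and membrane-permeability phenotypes are per cents of the healthy-nucleus cells.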

[1] = 12 h, 1 µM, compound concentration 1 uM, replicate 1
[2] = 12 h, 1 µM, compound concentration 1 uM, replicate 2
[3] = 12 h, 10 µM, compound concentration 10 uM, replicate 1
[4] = 12 h, 10 µM, compound concentration 10 uM, replicate 2
[5] = 24 h, 1 µM, compound concentration 1 uM, replicate 1
[6] = 24 h, 1 µM, compound concentration 1 uM, replicate 2
[7] = 24 h, 10 µM, compound concentration 10 uM, replicate 1
[8] = 24 h, 10 µM, compound concentration 10 uM, replicate 2
[9] = 48 h, 1 µM, compound concentration 1 uM, replicate 1
[10] = 48 h, 1 µM, compound concentration 1 uM, replicate 2
[11] = 48 h, 10 µM, compound concentration 10 uM, replicate 1
[12] = 48 h, 10 µM, compound concentration 10 uM, replicate 2

Cc1csc2c(N[C@@H](C)CN3CCN(S(=O)(=O)c4ccc(Cl)c(Cl)c4)CC3)ncnc12
Population Apoptotic (%) [1]: 70% | Population Fragmented Nuclei (%) [1]: 14% | Population Healthy Nuclei (%) [1]: 66% | Population Hoechst High Intensity Objects (%) [1]: 8% | Population Membrane Permeable-Phenotype (%) [1]: 4% | Population Mitochondria Different-Phenotype (%) [1]: 31% | Population Mitotic Cells (%) [1]: 30% | Population Normal (%) [1]: 91% | Population Pyknosed Nuclei (%) [1]: 19% | Population Tubulin-Different-Phenotype (%) [1]: 50% | Total Cell Count [1]: 158 | Population Apoptotic (%) [2]: 16% | Population Fragmented Nuclei (%) [2]: 5% | Population Healthy Nuclei (%) [2]: 84% | Population Hoechst High Intensity Objects (%) [2]: 5% | Population Membrane Permeable-Phenotype (%) [2]: 6% | Population Mitochondria Different-Phenotype (%) [2]: 33% | Population Mitotic Cells (%) [2]: 83% | Population Normal (%) [2]: 95% | Population Pyknosed Nuclei (%) [2]: 10% | Population Tubulin-Different-Phenotype (%) [2]: 47% | Total Cell Count [2]: 48 | Population Apoptotic (%) [3]: 53% | Population Fragmented Nuclei (%) [3]: 15% | Population Healthy Nuclei (%) [3]: 57% | Population Hoechst High Intensity Objects (%) [3]: 9% | Population Membrane Permeable-Phenotype (%) [3]: 55% | Population Mitochondria Different-Phenotype (%) [3]: 100% | Population Mitotic Cells (%) [3]: 46% | Population Normal (%) [3]: 90% | Population Pyknosed Nuclei (%) [3]: 27% | Population Tubulin-Different-Phenotype (%) [3]: 100% | Total Cell Count [3]: 114 | Population Apoptotic (%) [4]: 75% | Population Fragmented Nuclei (%) [4]: 12% | Population Healthy Nuclei (%) [4]: 67% | Population Hoechst High Intensity Objects (%) [4]: 4% | Population Membrane Permeable-Phenotype (%) [4]: 56% | Population Mitochondria Different-Phenotype (%) [4]: 98% | Population Mitotic Cells (%) [4]: 25% | Population Normal (%) [4]: 95% | Population Pyknosed Nuclei (%) [4]: 19% | Population Tubulin-Different-Phenotype (%) [4]: 98% | Total Cell Count [4]: 60 | Population Apoptotic (%) [5]: 73% | Population Fragmented Nuclei (%) [5]: 7% | Population Healthy Nuclei (%) [5]: 78% | Population Hoechst High Intensity Objects (%) [5]: 8% | Population Membrane Permeable-Phenotype (%) [5]: 10% | Population Mitochondria Different-Phenotype (%) [5]: 27% | Population Mitotic Cells (%) [5]: 26% | Population Normal (%) [5]: 91% | Population Pyknosed Nuclei (%) [5]: 13% | Population Tubulin-Different-Phenotype (%) [5]: 45% | Total Cell Count [5]: 175 | Population Apoptotic (%) [6]: 60% | Population Fragmented Nuclei (%) [6]: 11% | Population Healthy Nuclei (%) [6]: 73% | Population Hoechst High Intensity Objects (%) [6]: 4% | Population Membrane Permeable-Phenotype (%) [6]: 11% | Population Mitochondria Different-Phenotype (%) [6]: 25% | Population Mitotic Cells (%) [6]: 40% | Population Normal (%) [6]: 95% | Population Pyknosed Nuclei (%) [6]: 14% | Population Tubulin-Different-Phenotype (%) [6]: 23% | Total Cell Count [6]: 64 | Population Apoptotic (%) [7]: 95% | Population Fragmented Nuclei (%) [7]: 18% | Population Healthy Nuclei (%) [7]: 44% | Population Hoechst High Intensity Objects (%) [7]: 5% | Population Membrane Permeable-Phenotype (%) [7]: 75% | Population Mitochondria Different-Phenotype (%) [7]: 100% | Population Mitotic Cells (%) [7]: 4% | Population Normal (%) [7]: 94% | Population Pyknosed Nuclei (%) [7]: 36% | Population Tubulin-Different-Phenotype (%) [7]: 100% | Total Cell Count [7]: 119 | Population Apoptotic (%) [8]: 80% | Population Fragmented Nuclei (%) [8]: 15% | Population Healthy Nuclei (%) [8]: 57% | Population Hoechst High Intensity Objects (%) [8]: 4% | Population Membrane Permeable-Phenotype (%) [8]: 80% | Population Mitochondria Different-Phenotype (%) [8]: 97% | Population Mitotic Cells (%) [8]: 19% | Population Normal (%) [8]: 95% | Population Pyknosed Nuclei (%) [8]: 26% | Population Tubulin-Different-Phenotype (%) [8]: 97% | Total Cell Count [8]: 72 | Population Apoptotic (%) [9]: 77% | Population Fragmented Nuclei (%) [9]: 8% | Population Healthy Nuclei (%) [9]: 79% | Population Hoechst High Intensity Objects (%) [9]: 3% | Population Membrane Permeable-Phenotype (%) [9]: 8% | Population Mitochondria Different-Phenotype (%) [9]: 16% | Population Mitotic Cells (%) [9]: 22% | Population Normal (%) [9]: 96% | Population Pyknosed Nuclei (%) [9]: 11% | Population Tubulin-Different-Phenotype (%) [9]: 30% | Total Cell Count [9]: 243 | Population Apoptotic (%) [10]: 25% | Population Fragmented Nuclei (%) [10]: 12% | Population Healthy Nuclei (%) [10]: 82% | Population Hoechst High Intensity Objects (%) [10]: 4% | Population Mitochondria Different-Phenotype (%) [10]: 12% | Population Mitotic Cells (%) [10]: 75% | Population Normal (%) [10]: 95% | Population Pyknosed Nuclei (%) [10]: 4% | Population Tubulin-Different-Phenotype (%) [10]: 20% | Total Cell Count [10]: 89 | Population Apoptotic (%) [11]: 87% | Population Fragmented Nuclei (%) [11]: 25% | Population Healthy Nuclei (%) [11]: 30% | Population Hoechst High Intensity Objects (%) [11]: 8% | Population Membrane Permeable-Phenotype (%) [11]: 78% | Population Mitochondria Different-Phenotype (%) [11]: 96% | Population Mitotic Cells (%) [11]: 12% | Population Normal (%) [11]: 91% | Population Pyknosed Nuclei (%) [11]: 43% | Population Tubulin-Different-Phenotype (%) [11]: 100% | Total Cell Count [11]: 159 | Population Apoptotic (%) [12]: 92% | Population Fragmented Nuclei (%) [12]: 15% | Population Healthy Nuclei (%) [12]: 50% | Population Hoechst High Intensity Objects (%) [12]: 7% | Population Membrane Permeable-Phenotype (%) [12]: 84% | Population Mitochondria Different-Phenotype (%) [12]: 97% | Population Mitotic Cells (%) [12]: 7% | Population Normal (%) [12]: 92% | Population Pyknosed Nuclei (%) [12]: 34% | Population Tubulin-Different-Phenotype (%) [12]: 97% | Total Cell Count [12]: 91
